ChEMBL document CHEMBL4425133, “Discovery and Pharmacokinetic and Pharmacological Properties of the Potent and Selective MET Kinase Inhibitor 1-{6-[6-(4-Fluorophenyl)-[1,2,4]triazolo[4,3-b]pyridazin-3-ylsulfanyl]benzothiazol-2-yl}-3-(2-morpholin-4-ylethyl)urea (SAR125844)” (J Med Chem, 2016)
Several values for one entry are separate records, joined by “and”; a condition that tells them apart may be missing. Equal entries are not always repeated.

Experiments:
[1] = Drug metabolism in human hepatic microsomes at 5 uM incubated for 20 mins in presence of NADPH by liquid chromatography-tandem mass spectrometry; type: ADME, Microsome; conditions: liver microsomes, read-out: Drug metabolism
[2] = Volume of distribution at steady state in mouse at 1 mg/kg, iv; type: ADME, organism-based; conditions: in vivo, read-out: Vdss
[3] = Clearance in rat at 5 mg/kg, iv relative to hepatic blood flow; type: ADME, organism-based; conditions: in vivo
[4] = target: T1, Hepatocyte growth factor receptor (Homo sapiens, UniProt P08581); assay: Inhibition of phosphorylated MET in human MKN45 cells assessed as reduction in pMET Y1230/1234/1235 level incubated for 1 hr by ELISA; type: cell-based
T1 sequence (P08581 whole entry): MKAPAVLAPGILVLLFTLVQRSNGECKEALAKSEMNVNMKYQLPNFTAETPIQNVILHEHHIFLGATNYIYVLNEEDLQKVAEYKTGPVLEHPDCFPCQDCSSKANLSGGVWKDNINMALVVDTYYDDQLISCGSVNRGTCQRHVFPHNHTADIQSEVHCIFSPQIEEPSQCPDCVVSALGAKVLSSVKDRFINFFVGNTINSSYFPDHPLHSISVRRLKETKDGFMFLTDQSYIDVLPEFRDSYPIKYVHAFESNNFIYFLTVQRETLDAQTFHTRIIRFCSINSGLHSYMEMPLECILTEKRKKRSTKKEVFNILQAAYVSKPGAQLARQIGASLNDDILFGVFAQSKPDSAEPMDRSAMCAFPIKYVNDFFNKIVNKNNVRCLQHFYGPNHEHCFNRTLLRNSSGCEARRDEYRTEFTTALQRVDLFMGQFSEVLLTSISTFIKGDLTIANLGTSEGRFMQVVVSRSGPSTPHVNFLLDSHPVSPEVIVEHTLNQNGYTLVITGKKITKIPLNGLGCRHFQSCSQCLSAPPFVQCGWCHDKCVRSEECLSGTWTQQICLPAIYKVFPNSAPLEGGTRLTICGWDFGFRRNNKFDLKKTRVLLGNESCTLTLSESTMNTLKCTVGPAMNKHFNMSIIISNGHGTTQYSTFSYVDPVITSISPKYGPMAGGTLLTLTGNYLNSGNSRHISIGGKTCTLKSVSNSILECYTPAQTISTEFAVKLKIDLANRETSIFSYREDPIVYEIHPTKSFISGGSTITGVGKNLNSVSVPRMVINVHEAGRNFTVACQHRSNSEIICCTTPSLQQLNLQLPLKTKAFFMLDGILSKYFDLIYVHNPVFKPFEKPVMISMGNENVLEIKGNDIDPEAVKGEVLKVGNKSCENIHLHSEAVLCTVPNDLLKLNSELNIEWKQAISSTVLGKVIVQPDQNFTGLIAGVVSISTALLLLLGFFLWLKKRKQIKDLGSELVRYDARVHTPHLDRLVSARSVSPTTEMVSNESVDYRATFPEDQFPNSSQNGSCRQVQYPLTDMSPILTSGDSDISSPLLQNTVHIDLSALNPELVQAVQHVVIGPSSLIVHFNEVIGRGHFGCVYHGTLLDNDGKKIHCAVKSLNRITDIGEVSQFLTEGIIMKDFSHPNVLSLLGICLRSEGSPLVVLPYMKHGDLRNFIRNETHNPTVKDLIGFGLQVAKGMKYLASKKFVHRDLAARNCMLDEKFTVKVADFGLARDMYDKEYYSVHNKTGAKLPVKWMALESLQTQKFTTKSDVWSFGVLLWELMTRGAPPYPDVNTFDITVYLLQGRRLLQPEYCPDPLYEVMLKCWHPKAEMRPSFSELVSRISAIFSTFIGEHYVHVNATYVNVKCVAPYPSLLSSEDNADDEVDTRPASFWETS
Outline: (§1)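 MKN-45 is a MET-amplified human gastric tumour cell line.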

[5] = target: Hepatocyte growth factor receptor (Homo sapiens, UniProt P08581, M1250T); assay: Inhibition of phosphorylated MET M1250T mutant (unknown origin) pre-incubated for 30 mins before biotinylated poly(glutamate-alanine-tyrosine) peptide addition and measured after 5 mins by HTRF assay
Chain of Hepatocyte growth factor receptor (Homo sapiens, UniProt P08581, M1250T) (P08581 25-1390 M1250T limits assumed): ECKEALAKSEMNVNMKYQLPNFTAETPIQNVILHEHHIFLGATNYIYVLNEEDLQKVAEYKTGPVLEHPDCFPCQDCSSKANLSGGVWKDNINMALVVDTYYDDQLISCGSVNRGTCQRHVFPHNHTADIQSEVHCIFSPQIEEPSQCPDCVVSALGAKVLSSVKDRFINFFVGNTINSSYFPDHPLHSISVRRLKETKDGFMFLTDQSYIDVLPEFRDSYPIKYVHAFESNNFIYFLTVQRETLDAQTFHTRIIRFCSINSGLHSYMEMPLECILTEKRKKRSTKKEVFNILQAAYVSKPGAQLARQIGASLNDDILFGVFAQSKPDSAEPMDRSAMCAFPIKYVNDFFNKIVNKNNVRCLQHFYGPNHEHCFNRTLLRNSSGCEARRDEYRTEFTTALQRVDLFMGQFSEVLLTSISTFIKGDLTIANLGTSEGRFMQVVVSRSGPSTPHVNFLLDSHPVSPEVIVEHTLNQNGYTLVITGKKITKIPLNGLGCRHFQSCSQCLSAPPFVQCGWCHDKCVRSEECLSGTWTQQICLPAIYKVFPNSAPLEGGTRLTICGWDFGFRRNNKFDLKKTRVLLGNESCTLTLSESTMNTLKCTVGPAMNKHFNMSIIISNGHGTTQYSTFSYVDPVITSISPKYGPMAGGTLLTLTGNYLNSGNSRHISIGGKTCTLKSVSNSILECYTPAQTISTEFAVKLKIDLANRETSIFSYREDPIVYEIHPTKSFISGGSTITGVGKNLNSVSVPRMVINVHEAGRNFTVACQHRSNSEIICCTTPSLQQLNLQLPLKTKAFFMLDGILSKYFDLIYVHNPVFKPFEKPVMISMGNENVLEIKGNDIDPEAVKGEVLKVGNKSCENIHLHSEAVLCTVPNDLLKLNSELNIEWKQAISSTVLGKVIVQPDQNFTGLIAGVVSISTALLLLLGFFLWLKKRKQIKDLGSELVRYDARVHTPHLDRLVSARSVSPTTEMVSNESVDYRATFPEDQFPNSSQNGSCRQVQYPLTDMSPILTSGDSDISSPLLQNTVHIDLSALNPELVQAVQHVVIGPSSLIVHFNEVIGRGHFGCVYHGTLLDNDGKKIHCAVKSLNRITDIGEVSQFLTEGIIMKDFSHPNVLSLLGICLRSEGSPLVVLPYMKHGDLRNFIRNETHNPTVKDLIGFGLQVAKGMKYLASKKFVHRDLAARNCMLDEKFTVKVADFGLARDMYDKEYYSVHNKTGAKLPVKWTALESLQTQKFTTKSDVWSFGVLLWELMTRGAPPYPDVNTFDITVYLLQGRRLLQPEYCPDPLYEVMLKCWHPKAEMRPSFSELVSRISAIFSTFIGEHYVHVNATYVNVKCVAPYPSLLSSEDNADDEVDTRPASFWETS

[6] = Terminal half life in rat at 5 mg/kg, iv […]; type: ADME, organism-based; conditions: in vivo, read-out: beta t1/2 (converted)
[7] = Protein binding in plasma of SCID mouse bearing advanced-stage human Hs746T cells at 20 mg/kg, iv administered as single dose after 24 hrs by liquid chromatography-tandem mass spectrometry; type: ADME, organism-based; conditions: read-out: PPB (converted)
[8] = Terminal half life in dog at 3 mg/kg, iv; type: ADME, organism-based, Canis lupus familiaris; conditions: in vivo, read-out: beta t1/2 (converted)
[9] = Apparent permeability from apical to basolateral side in human Caco2/TC7 cells at 20 uM by liquid chromatography-tandem mass spectrometry; conditions: Caco-2
Mus musculus [10] = assay: Inhibition of MET Y1349 phosphorylation in SCID mouse bearing advanced-stage human Hs746T cells at 20 mg/kg, iv administered as single dose after 4 hrs by using MSD assay; type: functional
Mus musculus [11] = assay: Inhibition of MET Y1349 phosphorylation in SCID mouse bearing advanced-stage human Hs746T cells at 20 mg/kg, iv administered as single dose after 48 hrs by using MSD assay; type: functional
Cytochrome P450 3A4 = Cytochrome P450 3A4 (Homo sapiens, UniProt P08684); assay: Inhibition of human recombinant CYP3A4 co-expressed with human P450 reductase and human b5 reductase assessed as reduction in 7-Hydroxyquinoline production using 7-benzyloxyquinoline as substrate and NADPH incubated for 15 mins by fluorimetry; type: ADME
Chain of Cytochrome P450 3A4 (P08684 whole entry): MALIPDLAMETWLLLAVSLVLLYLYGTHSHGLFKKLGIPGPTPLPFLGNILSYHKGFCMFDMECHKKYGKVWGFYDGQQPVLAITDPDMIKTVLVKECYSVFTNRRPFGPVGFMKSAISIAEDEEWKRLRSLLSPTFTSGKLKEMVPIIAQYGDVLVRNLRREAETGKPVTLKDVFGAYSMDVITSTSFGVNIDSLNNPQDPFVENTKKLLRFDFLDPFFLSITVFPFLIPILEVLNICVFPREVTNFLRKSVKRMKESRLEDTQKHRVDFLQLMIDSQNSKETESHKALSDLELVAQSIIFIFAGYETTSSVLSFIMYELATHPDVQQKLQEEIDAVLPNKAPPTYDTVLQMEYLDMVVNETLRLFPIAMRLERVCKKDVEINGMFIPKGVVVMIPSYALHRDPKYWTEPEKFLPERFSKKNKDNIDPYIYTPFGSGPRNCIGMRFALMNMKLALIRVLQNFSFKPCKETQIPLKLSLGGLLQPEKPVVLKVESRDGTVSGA

in vivo = conditions: SCID, mouse, tumor/plasma, iv, 20 mg/kg
[12] = Clearance in dog at 3 mg/kg, iv; type: ADME, organism-based, Canis lupus familiaris; conditions: in vivo
[13] = Toxicity in advanced solid tumor patient at 50 to 740 mg/m2 during phase-1 trial; conditions: human, in vivo
[14] = Clearance in mouse at 1 mg/kg, iv relative to hepatic blood flow; type: ADME, organism-based; conditions: in vivo
[15] = Drug distribution in rat tumor at 25 mg/kg administered as [14C[-labeled compound through infusion after 1 to 2 hrs; type: ADME, organism-based, Neoplasm; conditions: in vivo, iv
[16] = target: T1, Hepatocyte growth factor receptor; assay: Inhibition of wild type phosphorylated MET (unknown origin) pre-incubated for 30 mins before biotinylated poly(glutamate-alanine-tyrosine) peptide addition and measured after 5 mins by HTRF assay
[17] = Drug uptake in tumor of SCID mouse bearing advanced-stage human Hs746T cells at 20 mg/kg, iv administered as single dose after 1 to 72 hrs by liquid chromatography-tandem mass spectrometry; type: ADME, organism-based, Neoplasm; conditions: in vivo
[18] = Equilibrium solubility in phosphate buffer in absence of 10% Labrasol at pH 7.4; type: physicochemical
[19] = Terminal half life in advanced solid tumor patient at 50 to 740 mg/m2 during phase-1 trial; type: ADME; conditions: human, in vivo; read-out: beta t1/2 (converted)
[20] = Volume of distribution at steady state in rat at 5 mg/kg, iv; type: ADME, organism-based; conditions: in vivo, read-out: Vdss
[21] = Volume of distribution at steady state in SCID mouse bearing advanced-stage human Hs746T cells at 20 mg/kg, iv administered as single dose after 1 to 72 hrs by liquid chromatography-tandem mass spectrometry; type: ADME, organism-based; conditions: in vivo, read-out: Vdss
[22] = Oral bioavailability in mouse; type: ADME, organism-based; conditions: in vivo
[23] = target: T1, Hepatocyte growth factor receptor; assay: Binding affinity to MET (unknown origin) by isothermal titration calorimetry
[24] = Volume of distribution at steady state in advanced solid tumor patient at 50 to 740 mg/m2 during phase-1 trial; type: ADME; conditions: human, in vivo; read-out: Vdss
[25] = Drug uptake in tumor of SCID mouse bearing advanced-stage human Hs746T cells at 20 mg/kg, iv administered as single dose after 24 hrs by liquid chromatography-tandem mass spectrometry; type: ADME, organism-based, Neoplasm; conditions: read-out: Drug uptake
[26] = Clearance in dog at 3 mg/kg, iv relative to hepatic blood flow; type: ADME, organism-based, Canis lupus familiaris; conditions: in vivo
[27] = AUC in SCID mouse bearing advanced-stage human Hs746T cells at 20 mg/kg, iv administered as single dose after 1 to 72 hrs by liquid chromatography-tandem mass spectrometry; type: ADME, organism-based; conditions: in vivo
Mus musculus [28] = assay: Inhibition of MET Y1349 phosphorylation in SCID mouse bearing advanced-stage human Hs746T cells at 20 mg/kg, iv administered as single dose after 4 to 48 hrs by using MSD assay; type: functional, organism-based; conditions: TDE = time-dependent effect
[29] = Clearance in SCID mouse bearing advanced-stage human Hs746T cells at 20 mg/kg, iv administered as single dose after 1 to 72 hrs by liquid chromatography-tandem mass spectrometry; type: ADME, organism-based; conditions: in vivo
[30] = target: Hepatocyte growth factor receptor (Homo sapiens, UniProt P08581, L1195V); assay: Inhibition of phosphorylated MET L1195V mutant (unknown origin) pre-incubated for 30 mins before biotinylated poly(glutamate-alanine-tyrosine) peptide addition and measured after 5 mins by HTRF assay
[31] = Volume of distribution at steady state in dog at 3 mg/kg, iv; type: ADME, organism-based, Canis lupus familiaris; conditions: in vivo, read-out: Vdss
[32] = Blood clearance in advanced solid tumor patient at 50 to 740 mg/m2 during phase-1 trial; type: ADME, tissue-based; conditions: human, whole blood
[33] = Clearance in mouse at 1 mg/kg, iv; type: ADME, organism-based; conditions: in vivo
[34] = Terminal half life in mouse at 1 mg/kg, iv […]; type: ADME, organism-based; conditions: in vivo, read-out: beta t1/2 (converted)
[35] = Unbound drug uptake in tumor of SCID mouse bearing advanced-stage human Hs746T cells at 20 mg/kg, iv administered as single dose after 24 hrs by liquid chromatography-tandem mass spectrometry; type: ADME, organism-based, Neoplasm; conditions: in vivo
[36] = Blood clearance in advanced solid tumor patient at 50 to 740 mg/m2 relative to hepatic blood flow during phase-1 trial; type: ADME, tissue-based; conditions: human
Mus musculus [37] = assay: Inhibition of MET Y1349 phosphorylation in SCID mouse bearing advanced-stage human Hs746T cells at 20 mg/kg, iv administered as single dose after 24 hrs by using MSD assay; type: functional
[38] = Drug distribution in rat at 25 mg/kg administered as [14C[-labeled compound through infusion after 1 to 2 hrs; type: ADME, organism-based; conditions: in vivo, iv
[39] = Clearance in rat at 5 mg/kg, iv; type: ADME, organism-based; conditions: in vivo
MKN-45 = assay: Antiproliferative activity against human MKN45 cells assessed as reduction in [14C]-thymidine incorporation incubated for 96 hrs by beta counting method; type: functional, cell-based; conditions: MKN-45, 96 h; outline: as §1
[40] = Equilibrium solubility in phosphate buffer in presence of 10% Labrasol at pH 7.4; type: physicochemical; conditions: phosphate buffer with 10% Labrasol
[41] = Lipophilicity, log D of the compound by HPLC method; type: physicochemical
[42] = target: Hepatocyte growth factor receptor (Homo sapiens, UniProt P08581, Y1230H); assay: Inhibition of phosphorylated MET Y1230H mutant (unknown origin) pre-incubated for 30 mins before biotinylated poly(glutamate-alanine-tyrosine) peptide addition and measured after 5 mins by HTRF assay
Chain of Hepatocyte growth factor receptor (Homo sapiens, UniProt P08581, Y1230H) (P08581 25-1390 Y1230H limits assumed): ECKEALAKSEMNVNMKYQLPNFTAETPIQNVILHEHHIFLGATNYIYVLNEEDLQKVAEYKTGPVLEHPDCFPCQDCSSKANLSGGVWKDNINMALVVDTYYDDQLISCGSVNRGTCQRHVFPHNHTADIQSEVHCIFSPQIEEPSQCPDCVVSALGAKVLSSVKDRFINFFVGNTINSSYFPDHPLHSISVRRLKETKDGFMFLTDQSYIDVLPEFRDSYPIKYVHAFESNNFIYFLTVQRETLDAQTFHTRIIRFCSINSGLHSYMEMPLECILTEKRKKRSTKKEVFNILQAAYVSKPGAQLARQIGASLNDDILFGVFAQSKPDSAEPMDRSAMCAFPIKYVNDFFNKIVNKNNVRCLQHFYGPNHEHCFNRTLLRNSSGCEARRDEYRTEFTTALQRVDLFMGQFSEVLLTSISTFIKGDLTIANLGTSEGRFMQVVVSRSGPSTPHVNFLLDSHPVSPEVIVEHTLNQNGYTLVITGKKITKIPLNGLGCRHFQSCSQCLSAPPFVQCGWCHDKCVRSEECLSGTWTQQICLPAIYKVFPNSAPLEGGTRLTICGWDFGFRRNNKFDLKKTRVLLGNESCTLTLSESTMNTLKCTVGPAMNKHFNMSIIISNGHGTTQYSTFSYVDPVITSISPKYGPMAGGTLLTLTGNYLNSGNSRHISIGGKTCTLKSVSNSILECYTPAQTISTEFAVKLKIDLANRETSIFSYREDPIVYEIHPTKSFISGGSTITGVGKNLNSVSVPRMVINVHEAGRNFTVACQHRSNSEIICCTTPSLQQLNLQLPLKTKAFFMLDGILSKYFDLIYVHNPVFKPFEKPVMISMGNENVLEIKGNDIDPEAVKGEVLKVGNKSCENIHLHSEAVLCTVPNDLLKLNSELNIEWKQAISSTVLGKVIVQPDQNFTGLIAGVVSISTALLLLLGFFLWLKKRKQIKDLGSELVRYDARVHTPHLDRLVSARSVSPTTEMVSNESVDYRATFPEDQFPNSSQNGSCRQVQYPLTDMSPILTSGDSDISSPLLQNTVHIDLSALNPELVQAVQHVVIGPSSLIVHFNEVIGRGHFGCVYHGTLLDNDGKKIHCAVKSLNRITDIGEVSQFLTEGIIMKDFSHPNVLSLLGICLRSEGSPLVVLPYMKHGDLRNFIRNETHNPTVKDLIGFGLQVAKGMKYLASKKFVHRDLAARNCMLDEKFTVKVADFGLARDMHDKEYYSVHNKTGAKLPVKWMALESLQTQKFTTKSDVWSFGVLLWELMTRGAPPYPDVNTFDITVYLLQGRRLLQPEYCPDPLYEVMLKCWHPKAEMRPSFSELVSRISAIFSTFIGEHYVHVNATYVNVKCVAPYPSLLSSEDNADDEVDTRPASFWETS

[43] = Drug level in advanced solid tumor patient at 50 to 740 mg/m2 during phase-1 trial; type: ADME; conditions: human, in vivo

**Q.** What does the source list for O=C(NCCN1CCOCC1)Nc1nc2ccc(Sc3nnc4ccc(-c5ccc(F)cc5)nn34)cc2s1 [SAR-125844]?
**A.** metabolised at 20 min, 5 µM [1]: 23%; Vd [2]: 3.2 L/kg; CL [3]: 36%; IC50 [4]: 5 nM; IC50 [5]: 6 nM; half-life [6]: 3.6 h; fraction unbound at 24 h [7]: 0.0033; half-life [8]: 3.8 h; Papp A→B at 20 µM [9]: 0.9 ×10⁻⁶ cm/s; inhibition in vivo at 20 mg/kg (Mus musculus [10]): 96%; inhibition in vivo at 20 mg/kg (Mus musculus [11]): 61%; IC50 (Cytochrome P450 3A4): > 200000 nM; Kp (in vivo): 8.1; clearance [12]: 8.33 mL/min/kg; MTD [13]: 570 mg/m2; CL [14]: 54%; Drug uptake [15]: Active; IC50 [16]: 4 nM; Drug uptake [17]: Active; solubility thermodynamic [18]: < 1 µM; half-life [19]: 15.9 h; Vd [20]: 2.9 L/kg; Vd [21]: 4.2 L/kg; bioavailability [22]: 2%; Kd [23]: 0.9 nM; Vd [24]: 505 L and 7.2 L/kg; concentration at 24 h [25]: 300 ng/mL; CL [26]: 20%; AUC [27]: 6190 ng·h/mL; inhibition (Mus musculus [28]): Tde; clearance [29]: 51.7 mL/min/kg; IC50 [30]: 64 nM; Vd [31]: 1.3 L/kg; clearance [32]: 565 mL/min and 8.33 mL/min/kg; clearance [33]: 46.7 mL/min/kg; half-life [34]: 4.8 h; Drug uptake(free) [35]: 2 nM; CL [36]: 37%; inhibition in vivo at 20 mg/kg (Mus musculus [37]): 80%; Drug uptake [38]: Active; clearance [39]: 25 mL/min/kg; IC50 (MKN-45): 7 nM; solubility thermodynamic [40]: 500 µM; logD [41]: 4.2; IC50 [42]: 204 nM; Drug uptake [43]: Dose-dependent effect
